Measured values: ChEMBL document CHEMBL2062524, “Synthesis, cytotoxicity of new 4-arylidene curcumin analogues and their multi-functions in inhibition of both NF-κB and Akt signalling” (Eur J Med Chem, 2012)

Key:
[1] = Antiproliferative activity against human CNE2 cells after 48 hrs by SRB assay; format: functional, cell-based; conditions: CNE-2, 48 h
Summary of the method: (§1)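 SRB assay on cells in RPMI-1640 with 2 mM glutamine, 10% FBS and penicillin/streptomycin at 37 °C and 5% CO2. Seeded at 5000 cells/well and grown 24 h, then compounds added in triplicate (DMSO 0.5% final) for 48 h. Fixed with TCA at 4 °C for 1 h, stained with SRB, dye dissolved in 10 mM Tris pH 10.4, OD read at 515 nm. IC50 from nonlinear dose-response fit; experiments run at least twice.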

[2] = Inhibition of TNFalpha-induced NF-kappaB translocation in human A549 cells incubated at 37 degC for 30 mins by high content analysis based immunofluorescence assay; format: cell-based; conditions: A549, 0.5 h
Summary of the method: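 A549 cells at 2000/well grown 24 h, then compound added in duplicate (DMSO 0.5% final) for 30 min at 37 °C. Stimulated with TNFα at 10 ng/mL final for 30 min, then fixed with 4% paraformaldehyde and permeabilized with Triton X-100. Stained with anti-p65 and DyLight 488 secondary plus Hoechst, imaged on ArrayScan. Nuclear minus cytoplasmic intensity, background-subtracted, given as % of TNFα-only control. IC50 from this; repeated at least twice.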

HepG2 = assay: Antiproliferative activity against human HepG2 cells after 48 hrs by SRB assay; format: functional, cell-based; conditions: HepG2, 48 h; summary of the method: as §1
A549 = assay: Antiproliferative activity against human A549 cells after 48 hrs by SRB assay; format: functional, cell-based; conditions: A549, 48 h; summary of the method: as §1
MCF7 = assay: Antiproliferative activity against human MCF7 cells after 48 hrs by SRB assay; format: functional, cell-based; conditions: MCF7, 48 h; summary of the method: as §1
[3] = molecular target: T1, RAC-alpha serine/threonine-protein kinase (Homo sapiens, UniProt P31749); assay: Inhibition of AKT1 by AKT1/PKBalpha KinEASE FP fluorescein green assay
T1 sequence (P31749 whole entry): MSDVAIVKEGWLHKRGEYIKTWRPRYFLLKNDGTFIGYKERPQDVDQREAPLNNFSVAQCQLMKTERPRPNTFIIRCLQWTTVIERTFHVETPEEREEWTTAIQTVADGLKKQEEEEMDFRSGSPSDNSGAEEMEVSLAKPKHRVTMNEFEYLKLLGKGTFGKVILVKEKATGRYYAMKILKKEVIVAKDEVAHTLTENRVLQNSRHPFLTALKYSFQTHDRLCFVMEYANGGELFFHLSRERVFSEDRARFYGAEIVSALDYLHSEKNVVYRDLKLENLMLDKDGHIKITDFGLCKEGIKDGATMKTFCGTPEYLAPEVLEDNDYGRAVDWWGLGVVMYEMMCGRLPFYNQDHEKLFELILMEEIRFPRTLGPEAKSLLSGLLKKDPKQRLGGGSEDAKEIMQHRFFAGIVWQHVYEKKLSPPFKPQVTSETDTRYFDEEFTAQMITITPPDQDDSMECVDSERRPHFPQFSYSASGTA
Summary of the method: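 Kinase reaction with Akt1 enzyme (amount giving 70% activity) and STK Substrate 3 (10 µM final) in 50 mM HEPES pH 7.2, 0.01% BSA, 5 mM MgCl2, 1 mM DTT, preincubated with compound 10 min at 25 °C. ATP (100 µM final) starts reaction, run 1 h at 25 °C. Stopped with phospho-STK tracer plus antibody, 6 h, then FP read (ex 470/em 530 nm). IC50 by nonlinear fit; triplicates, repeated twice.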

SW480 = assay: Antiproliferative activity against human SW480 cells after 48 hrs by SRB assay; format: functional, cell-based; conditions: SW480, 48 h; summary of the method: as §1
[4] = molecular target: T1, RAC-alpha serine/threonine-protein kinase; assay: Inhibition of AKT1-mediated GSK3beta phosphorylation in human A549 cells incubated for 12 hrs by Western blot; format: cell-based
Summary of the method: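 A549 cells grown to 70% confluence, exposed 12 h to compound at 0.125–1.0 µM. Lysed in NP-40 buffer with protease inhibitors, then equal protein run on 10% SDS-PAGE and transferred to PVDF. Probed with anti-phospho-GSK3β (S9) at 1:1000 overnight at 4 °C, then HRP secondary at 1:5000.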

IC50 [2] [µM]	IC50 (HepG2) [nM]	IC50 (A549) [nM]	IC50 (MCF7) [nM]	IC50 [3] [nM]	IC50 (SW480) [nM]	inhibition [4]	Compound	IC50 [1] [nM]
12.3	390	380	1600	1660	1370	–	COc1ccc(/C=C/C(=O)C(=Cc2ccc(OC)c(O)c2)C(=O)/C=C/c2ccc(OC)cc2OC)c(OC)c1	760
5.53	240	200	360	–	260	–	COc1cc(C=C(C(=O)/C=C/c2cccc(OC)c2OC)C(=O)/C=C/c2cccc(OC)c2OC)cc(Br)c1O	220
> 50	1190	1090	2600	–	1480	–	COc1ccc(/C=C/C(=O)C(=Cc2cc(Br)c(O)c(OC)c2)C(=O)/C=C/c2ccc(OC)cc2OC)c(OC)c1	1780
1.78	470	390	990	–	1120	–	COc1ccc(OC)c(/C=C/C(=O)C(=Cc2ccc(OC)c(O)c2)C(=O)/C=C/c2cc(OC)ccc2OC)c1	730
4.19	280	220	580	5020	490	–	COc1ccc(OC)c(/C=C/C(=O)C(=Cc2cc(Br)c(O)c(OC)c2)C(=O)/C=C/c2cc(OC)ccc2OC)c1	420
2.62	210	240	460	–	420	–	COc1cc(C=C(C(=O)/C=C/c2cccc(OC)c2OC)C(=O)/C=C/c2cccc(OC)c2OC)cc(OC)c1O	300
> 50	5560	16300	> 50000	–	15600	–	COc1ccc(OC)c(/C=C/C(=O)/C=C(O)/C=C/c2cc(OC)ccc2OC)c1	14700
10.4	510	590	2140	–	1520	–	COc1ccc(/C=C/C(=O)C(=Cc2ccc(O)c(OC)c2)C(=O)/C=C/c2ccc(OC)cc2OC)c(OC)c1	970
> 50	12900	11500	> 50000	–	12000	–	COc1cccc(/C=C/C(=O)/C=C(O)/C=C/c2cccc(OC)c2OC)c1OC	12800
> 50	660	730	1460	–	1450	–	COc1cc(OC)c(/C=C/C(=O)C(=Cc2cc(Br)c(O)c(OC)c2)C(=O)/C=C/c2c(OC)cc(OC)cc2OC)c(OC)c1	1320

Second part, the molecule before the results:

Compound	IC50 [2] [µM]	IC50 (HepG2) [nM]	IC50 (A549) [nM]	IC50 (MCF7) [nM]	IC50 [3] [nM]	IC50 (SW480) [nM]	inhibition [4]	IC50 [1] [nM]
COc1cc(OC)c(C=C(C(=O)/C=C/c2cccc(OC)c2OC)C(=O)/C=C/c2cccc(OC)c2OC)c(OC)c1	> 50	300	630	720	–	840	–	630
COc1ccc(/C=C/C(=O)C(=Cc2ccc(O)c(F)c2)C(=O)/C=C/c2ccc(OC)cc2OC)c(OC)c1	23	1760	2070	5450	–	3350	–	2830
COc1cccc(/C=C/C(=O)C(=Cc2ccc(OC)c(OC)c2OC)C(=O)/C=C/c2cccc(OC)c2OC)c1OC	1.63	240	260	380	–	560	–	410
COc1cccc(/C=C/C(=O)C(=Cc2ccc(F)cc2)C(=O)/C=C/c2cccc(OC)c2OC)c1OC	1.72	580	340	1830	–	1040	–	610
COc1ccc(OC)c(/C=C/C(=O)C(=Cc2ccc(O)c(OC)c2)C(=O)/C=C/c2cc(OC)ccc2OC)c1	2.65	340	190	400	–	410	–	340
COc1ccc(/C=C/C(=O)C(=Cc2cc(OC)c(O)c(OC)c2)C(=O)/C=C/c2ccc(OC)cc2OC)c(OC)c1	3.93	320	300	970	–	850	–	850
COc1ccc(C=C(C(=O)/C=C/c2cccc(OC)c2OC)C(=O)/C=C/c2cccc(OC)c2OC)cc1O	1.26	270	270	310	–	320	–	220
COc1ccc(OC)c(/C=C/C(=O)C(=Cc2ccc(OC)c(OC)c2)C(=O)/C=C/c2cc(OC)ccc2OC)c1	14.4	260	400	850	–	560	–	550
COc1cc(C=C(C(=O)/C=C/c2cccc(OC)c2OC)C(=O)/C=C/c2cccc(OC)c2OC)ccc1O	1.71	200	130	480	810	430	Dose-dependent effect	280
COc1cccc(C=C(C(=O)/C=C/c2cccc(OC)c2OC)C(=O)/C=C/c2cccc(OC)c2OC)c1OC	2.39	230	320	520	–	590	–	400
COc1cc(OC)c(/C=C/C(=O)C(=Cc2cc(OC)c(O)c(OC)c2)C(=O)/C=C/c2c(OC)cc(OC)cc2OC)c(OC)c1	> 50	510	340	1030	–	980	–	680
COc1cccc(/C=C/C(=O)C(=Cc2cc(OC)c(OC)c(OC)c2)C(=O)/C=C/c2cccc(OC)c2OC)c1OC	1.32	220	230	840	–	650	–	400
COc1cc(OC)c(/C=C/C(=O)C(=Cc2ccc(O)c(F)c2)C(=O)/C=C/c2c(OC)cc(OC)cc2OC)c(OC)c1	> 50	810	1060	3180	–	1950	–	1580
COc1ccc(OC)c(/C=C/C(=O)C(=Cc2ccc(O)c(F)c2)C(=O)/C=C/c2cc(OC)ccc2OC)c1	3.01	220	220	460	–	510	–	380
COc1ccc(/C=C/C(=O)/C=C(O)/C=C/c2ccc(OC)cc2OC)c(OC)c1	> 50	10400	44700	> 50000	–	> 50000	–	> 50000
COc1cc(OC)c(/C=C/C(=O)C(=Cc2ccc(O)c(OC)c2)C(=O)/C=C/c2c(OC)cc(OC)cc2OC)c(OC)c1	> 50	670	580	1880	–	1490	–	1350
COc1ccc(OC)c(/C=C/C(=O)C(=Cc2cc(OC)c(O)c(OC)c2)C(=O)/C=C/c2cc(OC)ccc2OC)c1	0.95	210	190	430	–	500	–	450
COc1ccc(C=C(C(=O)/C=C/c2cccc(OC)c2OC)C(=O)/C=C/c2cccc(OC)c2OC)cc1OC	1.67	200	170	560	–	410	–	280
COc1cccc(/C=C/C(=O)C(=Cc2ccc(O)c(F)c2)C(=O)/C=C/c2cccc(OC)c2OC)c1OC	5.25	220	200	300	–	330	–	260
COc1cc(OC)c(/C=C/C(=O)/C=C(O)/C=C/c2c(OC)cc(OC)cc2OC)c(OC)c1	> 50	16500	> 50000	> 50000	–	> 50000	–	> 50000
COc1cc(/C=C/C(=O)CC(=O)/C=C/c2ccc(O)c(OC)c2)ccc1O [CURCUMIN]	21.4	20700	11600	15700	–	10200	–	5760
